Reference: ChEMBL document CHEMBL2380209, “Synthesis and pharmacological characterization of 4-substituted-2-aminobicyclo[3.1.0]hexane-2,6-dicarboxylates: identification of new potent and selective metabotropic glutamate 2/3 receptor agonists” (J Med Chem, 2013)

How the values were obtained:
[1] = biological target: T1, Metabotropic glutamate receptor 6 (Homo sapiens, UniProt O15303); test: Agonist activity at human mGlu6 receptor expressed in golden Syrian hamster AV12 cells coexpressing EAAT1 after 20 mins by FLIPR assay; assay type: cell-based
T1 sequence (O15303 whole entry): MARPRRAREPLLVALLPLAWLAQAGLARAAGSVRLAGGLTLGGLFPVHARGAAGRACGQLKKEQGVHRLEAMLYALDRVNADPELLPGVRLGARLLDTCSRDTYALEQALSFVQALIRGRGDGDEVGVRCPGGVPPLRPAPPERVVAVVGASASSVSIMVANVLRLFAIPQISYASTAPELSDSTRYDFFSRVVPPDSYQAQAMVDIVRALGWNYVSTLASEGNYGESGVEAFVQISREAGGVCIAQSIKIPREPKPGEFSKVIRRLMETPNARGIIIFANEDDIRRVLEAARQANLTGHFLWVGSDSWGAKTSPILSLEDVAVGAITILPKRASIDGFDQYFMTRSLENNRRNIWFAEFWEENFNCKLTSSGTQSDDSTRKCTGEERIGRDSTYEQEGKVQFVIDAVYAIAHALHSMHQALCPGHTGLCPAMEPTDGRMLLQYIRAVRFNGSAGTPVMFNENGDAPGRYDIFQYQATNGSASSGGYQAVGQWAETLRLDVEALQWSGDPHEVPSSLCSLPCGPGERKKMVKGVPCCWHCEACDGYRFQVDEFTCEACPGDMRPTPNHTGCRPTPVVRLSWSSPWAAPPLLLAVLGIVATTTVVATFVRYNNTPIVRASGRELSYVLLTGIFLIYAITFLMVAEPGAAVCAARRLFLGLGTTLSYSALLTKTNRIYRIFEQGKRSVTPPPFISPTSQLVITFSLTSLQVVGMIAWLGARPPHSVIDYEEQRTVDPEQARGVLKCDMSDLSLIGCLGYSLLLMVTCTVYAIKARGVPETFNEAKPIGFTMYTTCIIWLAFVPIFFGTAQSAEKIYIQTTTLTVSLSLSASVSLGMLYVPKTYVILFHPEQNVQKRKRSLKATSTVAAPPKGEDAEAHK

[2] = biological target: T2, Metabotropic glutamate receptor 3 (Homo sapiens, UniProt Q14832); test: Agonist activity at human mGlu3 receptor expressed in golden Syrian hamster AV12 cells coexpressing EAAT1 after 20 mins by HTRF assay; assay type: cell-based
T2 sequence (Q14832 whole entry): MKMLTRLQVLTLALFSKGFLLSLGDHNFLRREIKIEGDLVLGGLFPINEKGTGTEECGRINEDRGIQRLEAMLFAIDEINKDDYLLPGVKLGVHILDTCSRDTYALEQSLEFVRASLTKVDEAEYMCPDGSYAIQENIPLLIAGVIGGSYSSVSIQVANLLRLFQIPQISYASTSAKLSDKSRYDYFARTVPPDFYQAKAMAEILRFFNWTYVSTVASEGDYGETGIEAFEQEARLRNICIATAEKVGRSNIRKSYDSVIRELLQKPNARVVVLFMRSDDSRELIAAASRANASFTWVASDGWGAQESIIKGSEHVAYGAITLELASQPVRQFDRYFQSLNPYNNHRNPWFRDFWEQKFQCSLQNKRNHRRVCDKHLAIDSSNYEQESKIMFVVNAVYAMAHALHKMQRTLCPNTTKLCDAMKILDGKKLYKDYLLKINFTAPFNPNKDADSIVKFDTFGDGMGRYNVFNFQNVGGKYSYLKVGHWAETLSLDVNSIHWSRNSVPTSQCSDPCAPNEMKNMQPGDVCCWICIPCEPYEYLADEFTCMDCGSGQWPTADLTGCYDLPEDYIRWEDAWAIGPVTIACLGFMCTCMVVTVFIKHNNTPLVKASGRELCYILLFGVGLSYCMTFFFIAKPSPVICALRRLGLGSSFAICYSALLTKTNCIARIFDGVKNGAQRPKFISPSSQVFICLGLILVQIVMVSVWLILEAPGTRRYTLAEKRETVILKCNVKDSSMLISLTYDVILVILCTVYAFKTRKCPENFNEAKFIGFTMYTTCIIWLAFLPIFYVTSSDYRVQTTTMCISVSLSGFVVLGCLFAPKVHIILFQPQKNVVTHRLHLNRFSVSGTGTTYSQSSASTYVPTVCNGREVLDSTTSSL

[3] = biological target: T3, Metabotropic glutamate receptor 2 (Homo sapiens, UniProt Q14416); test: Agonist activity at human mGlu2 receptor expressed in golden Syrian hamster AV12 cells coexpressing EAAT1 after 20 mins by HTRF assay; assay type: cell-based
T3 sequence (Q14416 whole entry): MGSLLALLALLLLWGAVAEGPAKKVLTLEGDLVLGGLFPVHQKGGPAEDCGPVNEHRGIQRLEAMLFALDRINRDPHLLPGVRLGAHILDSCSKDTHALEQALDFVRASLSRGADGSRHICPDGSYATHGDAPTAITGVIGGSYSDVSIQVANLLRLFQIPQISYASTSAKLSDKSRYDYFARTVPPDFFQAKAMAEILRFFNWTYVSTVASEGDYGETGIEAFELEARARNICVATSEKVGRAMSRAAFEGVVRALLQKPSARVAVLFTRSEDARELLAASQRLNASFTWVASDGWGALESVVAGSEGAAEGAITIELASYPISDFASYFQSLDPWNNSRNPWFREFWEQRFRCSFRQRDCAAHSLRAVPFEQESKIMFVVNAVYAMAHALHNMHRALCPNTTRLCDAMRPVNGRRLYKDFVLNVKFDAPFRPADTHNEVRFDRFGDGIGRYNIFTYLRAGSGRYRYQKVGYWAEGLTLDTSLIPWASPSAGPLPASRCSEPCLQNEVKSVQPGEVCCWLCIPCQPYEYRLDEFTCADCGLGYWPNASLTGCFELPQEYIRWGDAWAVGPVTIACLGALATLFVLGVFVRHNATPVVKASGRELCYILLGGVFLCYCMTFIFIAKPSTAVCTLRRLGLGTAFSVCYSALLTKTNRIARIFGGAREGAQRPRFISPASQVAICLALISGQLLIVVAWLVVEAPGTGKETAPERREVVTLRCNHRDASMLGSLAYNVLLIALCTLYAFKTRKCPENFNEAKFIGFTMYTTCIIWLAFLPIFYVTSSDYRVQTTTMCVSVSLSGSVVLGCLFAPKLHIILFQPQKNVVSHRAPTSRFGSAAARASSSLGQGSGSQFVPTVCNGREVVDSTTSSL

[4] = biological target: Metabotropic glutamate receptor 8 (Homo sapiens, UniProt O00222); test: Agonist activity at human mGlu8 receptor expressed in golden Syrian hamster AV12 cells coexpressing EAAT1 after 20 mins by FLIPR assay; assay type: cell-based
Metabotropic glutamate receptor 8, sequence (O00222 whole entry): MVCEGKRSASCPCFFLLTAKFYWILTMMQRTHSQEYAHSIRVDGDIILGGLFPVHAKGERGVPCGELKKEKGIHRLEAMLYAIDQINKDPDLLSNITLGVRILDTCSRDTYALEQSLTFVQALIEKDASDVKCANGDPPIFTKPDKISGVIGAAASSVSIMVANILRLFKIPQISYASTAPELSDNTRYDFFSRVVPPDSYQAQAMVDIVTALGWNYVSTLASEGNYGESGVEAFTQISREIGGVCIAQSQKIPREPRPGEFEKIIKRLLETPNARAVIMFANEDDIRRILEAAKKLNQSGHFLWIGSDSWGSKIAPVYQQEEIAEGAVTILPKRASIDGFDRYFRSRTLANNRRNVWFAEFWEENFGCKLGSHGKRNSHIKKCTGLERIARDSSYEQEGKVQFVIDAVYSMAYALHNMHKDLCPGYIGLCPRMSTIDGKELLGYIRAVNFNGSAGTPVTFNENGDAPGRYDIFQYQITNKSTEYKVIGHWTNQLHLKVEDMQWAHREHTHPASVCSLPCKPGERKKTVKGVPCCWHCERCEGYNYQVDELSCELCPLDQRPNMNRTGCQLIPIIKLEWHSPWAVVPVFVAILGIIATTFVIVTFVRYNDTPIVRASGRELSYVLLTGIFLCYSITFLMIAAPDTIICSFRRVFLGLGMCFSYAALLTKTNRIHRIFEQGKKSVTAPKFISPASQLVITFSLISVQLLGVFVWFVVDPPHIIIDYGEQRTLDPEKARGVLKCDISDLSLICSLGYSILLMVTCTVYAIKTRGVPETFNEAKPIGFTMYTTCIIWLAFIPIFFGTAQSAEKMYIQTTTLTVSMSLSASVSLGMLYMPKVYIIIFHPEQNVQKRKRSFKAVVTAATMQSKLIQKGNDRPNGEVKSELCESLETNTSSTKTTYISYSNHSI

[5] = biological target: T1, Metabotropic glutamate receptor 6; test: Agonist activity at human mGlu6 receptor expressed in golden Syrian hamster AV12 cells coexpressing EAAT1 assessed as inhibition of forskolin-stimulated cAMP production after 20 mins by FLIPR assay
[6] = biological target: T1, Metabotropic glutamate receptor 6; test: Antagonist activity at human mGlu6 receptor expressed in golden Syrian hamster AV12 cells coexpressing EAAT1 assessed as inhibition of forskolin-stimulated cAMP production after 20 mins by FLIPR assay relative to control; assay type: functional, cell-based
[7] = Cmax in Sprague-Dawley rat at 10 mg/kg, po up to 24 hrs by LC/MS/MS analysis; assay type: ADME, organism-based; design: dose 10 mg/kg, route oral; conditions: in vivo
How it was run: (§1)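 Fasted male Sprague Dawley rats (~250 g) were dosed with an aqueous solution adjusted to pH 7-7.5 with NaOH, by oral gavage (1, 3, 10 mg/kg) or intravenously (3 mg/kg). Serial jugular-catheter blood samples (11-12 per rat) went into EDTA tubes over 24 h. Plasma was extracted by SPE with an analog internal standard and run on an anion-exchange HPLC column, SRM m/z 204.1 > 77.1. Parameters came from noncompartmental analysis and are reported as means.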

[8] = AUC (0 to 24 hrs) in Sprague-Dawley rat at 3 mg/kg, iv by LC/MS/MS analysis; assay type: ADME, organism-based; design: time < 24 hr, dose 3 mg/kg, route intravenous; conditions: plasma; how it was run: as §1
[9] = Cmax in Sprague-Dawley rat at 1 mg/kg, po up to 24 hrs by LC/MS/MS analysis; assay type: ADME, organism-based; design: dose 1 mg/kg, route oral; conditions: in vivo; how it was run: as §1
[10] = Initial plasma concentration in Sprague-Dawley rat at 3 mg/kg, iv by LC/MS/MS analysis; assay type: ADME, organism-based; design: dose 3 mg/kg, route intravenous; how it was run: as §1
[11] = Half life in Sprague-Dawley rat at 10 mg/kg, po by LC/MS/MS analysis; assay type: ADME, organism-based; design: dose 10 mg/kg, route oral; conditions: in vivo; how it was run: as §1
[12] = AUC (0 to 24 hrs) in Sprague-Dawley rat at 10 mg/kg, po by LC/MS/MS analysis; assay type: ADME, organism-based; design: time < 24 hr, dose 10 mg/kg, route oral; conditions: plasma; how it was run: as §1
[13] = Oral bioavailability in Sprague-Dawley rat at 3 mg/kg up to 24 hrs by LC/MS/MS analysis; assay type: ADME, organism-based; conditions: in vivo; how it was run: as §1
[14] = Cmax in Sprague-Dawley rat at 3 mg/kg, po up to 24 hrs by LC/MS/MS analysis; assay type: ADME, organism-based; design: dose 3 mg/kg, route oral; conditions: in vivo; how it was run: as §1
[15] = Clearance in Sprague-Dawley rat at 3 mg/kg, iv up to 24 hrs by LC/MS/MS analysis; assay type: ADME, organism-based; design: dose 3 mg/kg, route intravenous; conditions: in vivo; how it was run: as §1
[16] = Tmax in Sprague-Dawley rat at 3 mg/kg, po by LC/MS/MS analysis; assay type: ADME, organism-based; design: dose 3 mg/kg, route oral; conditions: in vivo; how it was run: as §1
[17] = Tmax in Sprague-Dawley rat at 3 mg/kg, iv by LC/MS/MS analysis; assay type: ADME, organism-based; design: dose 3 mg/kg, route intravenous; conditions: in vivo; how it was run: as §1
[18] = Half life in Sprague-Dawley rat at 3 mg/kg, po by LC/MS/MS analysis; assay type: ADME, organism-based; design: dose 3 mg/kg, route oral; conditions: in vivo; how it was run: as §1
Rattus norvegicus [19] = test: Neurotoxicity in Sprague-Dawley rat assessed as impairment of motor coordination at 3 to 10 mg/kg, po administered 2 hrs prior to test by rotarod test; assay type: toxicity, organism-based; design: dose 3-10 mg/kg, route oral; conditions: in vivo
How it was run: (§2)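 Rats were trained to stay on a 4 rpm rotorod for 1 min, with up to four attempts, and were retested 30-60 min later; failures were excluded. Trained rats (8/group) received oral aqueous solution (3, 10 or 30 mg/kg) or vehicle and were retested 120 min later, scored as seconds on the rotorod. One-way ANOVA with Dunnett's test was run against vehicle.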

[20] = AUC (0 to 24 hrs) in Sprague-Dawley rat at 3 mg/kg, po by LC/MS/MS analysis; assay type: ADME, organism-based; design: time < 24 hr, dose 3 mg/kg, route oral; conditions: plasma; how it was run: as §1
Rattus norvegicus [21] = test: Neurotoxicity in Sprague-Dawley rat assessed as impairment of motor coordination at 30 mg/kg, po administered 2 hrs prior to test by rotarod test; assay type: toxicity, organism-based; design: dose 30 mg/kg, route oral; conditions: in vivo; how it was run: as §2
[22] = Half life in Sprague-Dawley rat at 1 mg/kg, po by LC/MS/MS analysis; assay type: ADME, organism-based; design: dose 1 mg/kg, route oral; conditions: in vivo; how it was run: as §1
[23] = Half life in Sprague-Dawley rat at 3 mg/kg, iv by LC/MS/MS analysis; assay type: ADME, organism-based; design: dose 3 mg/kg, route intravenous; conditions: in vivo; how it was run: as §1
[24] = Volume of distribution at steady state in Sprague-Dawley rat at 3 mg/kg, iv up to 24 hrs by LC/MS/MS analysis; assay type: ADME, organism-based; design: dose 3 mg/kg, route intravenous; conditions: in vivo, read-out: Vdss; how it was run: as §1
Rattus norvegicus [25] = test: Antipsychotic activity in po dosed Sprague-Dawley rat assessed as decrease in PCP-elicited ambulations administered 2 hrs prior to test measured for 60 mins; assay type: functional
[26] = Tmax in Sprague-Dawley rat at 10 mg/kg, po by LC/MS/MS analysis; assay type: ADME, organism-based; design: dose 10 mg/kg, route oral; conditions: in vivo; how it was run: as §1
[27] = Tmax in Sprague-Dawley rat at 1 mg/kg, po by LC/MS/MS analysis; assay type: ADME, organism-based; design: dose 1 mg/kg, route oral; conditions: in vivo; how it was run: as §1
[28] = AUC (0 to 24 hrs) in Sprague-Dawley rat at 1 mg/kg, po by LC/MS/MS analysis; assay type: ADME, organism-based; design: time < 24 hr, dose 1 mg/kg, route oral; conditions: plasma; how it was run: as §1
[29] = biological target: T2, Metabotropic glutamate receptor 3; test: Antagonist activity at human mGlu3 receptor expressed in golden Syrian hamster AV12 cells coexpressing EAAT1 assessed as inhibition of forskolin-stimulated cAMP production after 20 mins by HTRF assay; assay type: functional, cell-based
[30] = biological target: T3, Metabotropic glutamate receptor 2; test: Antagonist activity at human mGlu2 receptor expressed in golden Syrian hamster AV12 cells coexpressing EAAT1 assessed as inhibition of forskolin-stimulated cAMP production after 20 mins by HTRF assay; assay type: functional, cell-based

SMILES: N[C@@H]1C[C@@](N)(C(=O)O)[C@@H]2[C@@H](C(=O)O)[C@@H]21
- EC50 [1]: 11.8 µM
- EC50 [2]: 0.0571 µM
- EC50 [3]: 0.0479 µM
- EC50 [4]: > 25 µM

SMILES: C=C1C[C@@](N)(C(=O)O)[C@H]2[C@@H]1[C@@H]2C(=O)O
- EC50 [2]: 0.0155 µM
- EC50 [3]: 0.0013 µM
- EC50 [5]: 0.267 µM
- %max [6]: 100%
- EC50 [4]: 1.59 µM

SMILES: C[C@H]1C[C@@](N)(C(=O)O)[C@@H]2[C@@H](C(=O)O)[C@@H]21
- EC50 [1]: 9.28 µM
- EC50 [2]: 0.166 µM
- EC50 [3]: 0.0286 µM
- EC50 [4]: > 25 µM

SMILES: N[C@@]1(C(=O)O)C[C@H](O)[C@H]2[C@H](C(=O)O)[C@H]21
- EC50 [3]: 0.0075 µM
- EC50 [5]: 3.04 µM
- EC50 [4]: > 25 µM

SMILES: N[C@@]1(C(=O)O)C[C@@H](F)[C@H]2[C@H](C(=O)O)[C@H]21
- EC50 [1]: 1.41 µM
- EC50 [2]: 0.00024 µM
- Cmax [7]: 7.94 µM
- AUC(0-t) at 24 h [8]: 16.7 µM·h
- EC50 [3]: 0.00056 µM
- Cmax [9]: 0.713 µM
- C0 [10]: 36.7 µM
- half-life [11]: 5.9 h
- AUC(0-t) at 24 h [12]: 23.6 µM·h
- bioavailability [13]: 64.4%
- Cmax [14]: 3.94 µM
- clearance [15]: 14.8 mL/min/kg
- Tmax [16]: 1.8 h
- Tmax [17]: 0 h
- half-life [18]: 3.5 h
- Activity (Rattus norvegicus [19]): Non-toxic
- AUC(0-t) at 24 h [20]: 10.7 µM·h
- Activity (Rattus norvegicus [21]): Toxic
- half-life [22]: 2.7 h
- half-life [23]: 7.3 h
- Vd [24]: 1.25 L/kg
- Activity (Rattus norvegicus [25]): Dose-dependent effect
- ED50 (Rattus norvegicus [25]): 2.08 mg/kg
- EC50 [4]: 11.5 µM
- Tmax [26]: 2 h
- Tmax [27]: 2.5 h
- AUC(0-t) at 24 h [28]: 2.79 µM·h

SMILES: N[C@H]1C[C@@](N)(C(=O)O)[C@@H]2[C@@H](C(=O)O)[C@@H]21
- EC50 [1]: 9.37 µM
- EC50 [2]: 0.0249 µM
- EC50 [3]: 0.0212 µM
- EC50 [4]: > 25 µM

SMILES: CC(=O)N[C@H]1C[C@@](N)(C(=O)O)[C@@H]2[C@@H](C(=O)O)[C@@H]21
- EC50 [1]: 0.709 µM
- EC50 [2]: 0.193 µM
- EC50 [3]: 0.257 µM
- EC50 [4]: 4.3 µM

SMILES: N[C@@]1(C(=O)O)CC(=O)[C@H]2[C@H](C(=O)O)[C@H]21
- EC50 [2]: 0.00011 µM
- EC50 [3]: 0.00016 µM
- EC50 [5]: 1.38 µM
- %max [6]: 100%
- EC50 [4]: 6.53 µM

SMILES: N[C@@]1(C(=O)O)C[C@H](Sc2ccccc2)[C@H]2[C@H](C(=O)O)[C@H]21
- EC50 [1]: 3.25 µM
- EC50 [3]: 1.17 µM
- IC50 [29]: 3.37 µM
- EC50 [4]: > 25 µM

SMILES: N[C@@]1(C(=O)O)CC[C@H]2[C@H](C(=O)O)[C@H]21
- EC50 [1]: 3.36 µM
- EC50 [2]: 0.0271 µM
- EC50 [4]: > 25 µM

SMILES: [N-]=[N+]=N[C@@H]1C[C@@](N)(C(=O)O)[C@@H]2[C@@H](C(=O)O)[C@@H]21
- EC50 [1]: 0.78 µM
- EC50 [2]: 0.0123 µM
- EC50 [3]: 0.0082 µM
- EC50 [4]: 12.4 µM

SMILES: [N-]=[N+]=N[C@H]1C[C@@](N)(C(=O)O)[C@@H]2[C@@H](C(=O)O)[C@@H]21
- EC50 [2]: 0.0235 µM
- EC50 [3]: 0.0122 µM
- EC50 [5]: 1.89 µM
- %max [6]: 100%
- EC50 [4]: 12 µM

SMILES: N[C@@]1(C(=O)O)C[C@@H](O)[C@H]2[C@H](C(=O)O)[C@H]21
- EC50 [1]: 4.37 µM
- EC50 [3]: 0.0076 µM
- EC50 [4]: > 25 µM

SMILES: N[C@@]1(C(=O)O)C[C@@H](Sc2ccccc2)[C@H]2[C@H](C(=O)O)[C@H]21
- EC50 [1]: 1.27 µM
- IC50 [29]: 0.895 µM
- EC50 [4]: > 25 µM
- IC50 [30]: 7.02 µM

SMILES: C[C@@H]1C[C@@](N)(C(=O)O)[C@@H]2[C@@H](C(=O)O)[C@@H]21
- EC50 [1]: 7.54 µM
- EC50 [3]: 0.0636 µM
- IC50 [29]: 3.42 µM
- EC50 [4]: > 25 µM

SMILES: CC(=O)N[C@@H]1C[C@@](N)(C(=O)O)[C@@H]2[C@@H](C(=O)O)[C@@H]21
- EC50 [1]: 6.69 µM
- IC50 [29]: 3.39 µM
- EC50 [4]: > 25 µM
- IC50 [30]: 4.99 µM
